In publication PMC10731006 (Heliyon, 2023):
≈ marks a conversion by molar mass, not a printed value. Where two headings read alike, the source gives them in different places. Values belong to the compound of their own block, whether it stands above or below them.

Columns and labels:
[1] = system: breast cancer (MCF7) cells; assay: MTT cytotoxicity assay, MCF7; type: cell-based, human; conditions: for SI MCF-7 (selectivity index): IC50 in HDF / IC50 in MCF-7, 96 h; for IC50: read-out: IC50 MCF-7
Summary of the method: (§1)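 Cells were grown in RPMI 1640 with 10% FCS, 2 mM L-glutamine and 1% penicillin-streptomycin at 37 °C under 5% CO2. They were seeded at 1 × 10^4 cells/ml, left overnight to adhere, and exposed 96 h to test compound diluted in medium (six final levels, 1–600), with DMSO-matched and cisplatin controls. MTT at 5 mg/ml was added for 4 h, formazan dissolved in DMSO, and A540 read, in triplicate. IC50 was fitted from the data. SI = IC50 in HDF / IC50 in this line.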

[2] = system: human dermal fibroblast (HDF, human dermal cell line); assay: MTT cytotoxicity assay, normal cells; type: cell-based; conditions: read-out: IC50 HDF
Summary of the method: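 Human dermal fibroblasts were maintained in DMEM with 10% FCS, 2 mM L-glutamine and 1% penicillin-streptomycin (37 °C, 5% CO2). They were seeded at 1 × 10^4 cells/ml, allowed to adhere overnight, then treated 96 h with serially diluted test compound (six final levels, 1–600) beside DMSO-matched vehicle and cisplatin controls. Then MTT 5 mg/ml was added for 4 h, formazan taken up in DMSO, and absorbance read at 540 nm, in triplicate. IC50 was fitted.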

[3] = system: glioblastoma (U-87 MG) cells; assay: MTT cytotoxicity assay, U-87 MG; type: cell-based, human; conditions: for SI U87 (selectivity index): IC50 in HDF / IC50 in U87, 96 h; for IC50: read-out: IC50 U87
Summary of the method: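 U-87 MG cells were cultured in DMEM with 10% FCS, 2 mM L-glutamine and 1% penicillin-streptomycin at 37 °C, 5% CO2. Seeding was 1 × 10^4 cells/ml; after overnight adherence, test compound diluted in medium (six final levels, 1–600) was applied for 96 h alongside DMSO-matched and cisplatin controls. Read-out: MTT 5 mg/ml for 4 h, DMSO solubilisation, A540, in triplicate, IC50 fitted. SI = IC50 in HDF / IC50 in U87.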

[4] = system: non-small cell lung cancer (A549) cells; assay: MTT cytotoxicity assay, A549; type: cell-based, human; conditions: for SI A549 (selectivity index): IC50 in HDF / IC50 in A549, 96 h; for IC50: read-out: IC50 A549
Summary of the method: as §1

[5] = system: HDF, U87, MCF-7 and A549 cells; assay: Morphological analysis; type: cell-based, human; conditions: 96 h, treatment at the respective IC50 for each cell line
Summary of the method: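 HDF, U87, MCF-7 and A549 cells were seeded at 1 × 10^4 cells/ml in flat-bottom plates and adhered overnight. They were then treated 96 h with test compound serially diluted in medium (final 1–600 μM/ml). Controls were untreated and DMSO-matched wells, plus cisplatin at 1–100 μM/mL. Cells were fixed in ice-cold methanol for 30 min at 4 °C, stained with hematoxylin, and viewed by inverted light microscopy.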

[6] = system: Pseudomonas aeruginosa (ATCC 13048); assay: Agar diffusion test, P. aeruginosa; type: cell-based; conditions: ATCC13048, read-out: Zone of inhibition PA
[7] = ABTS radical scavenging assay
[8] = system: Gram-positive and Gram-negative bacterial test strains; assay: Antibacterial activity, whole panel of test strains; type: cell-based; conditions: agar diffusion
Summary of the method: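 Disc diffusion followed CLSI (2012). Test compound at 10, 50 and 100 μg/disc was loaded on 6-mm blank filter discs laid on Mueller Hinton agar seeded at 10^6 cells/ml. Strains were S. aureus ATCC 10145, B. cereus ATCC 11778, B. subtilis ATCC 6633, P. aeruginosa ATCC 13048 and E. coli ATCC 25922. Inhibition zones were recorded.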

[9] = system: Escherichia coli (ATCC 25922); assay: Micro-broth dilution assay; type: cell-based; conditions: ATCC25922, read-out: MIC EC
[10] = system: Bacillus cereus (ATCC 11778); assay: Micro-broth dilution assay; type: cell-based; conditions: ATCC11778, read-out: MIC BC
[11] = system: Staphylococcus aureus (ATCC 10145); assay: Micro-broth dilution assay; type: cell-based; conditions: ATCC10145, read-out: MIC SA
[12] = system: cancer cell lines (U87, MCF-7 and A549) compared to normal cells (HDF); assay: MTT cytotoxicity, cancer cell lines compared to normal cells; type: cell-based, human; conditions: 96 h treatment
Summary of the method: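 A549 and MCF7 grown in RPMI 1640, HDF and U87 in DMEM, each with 10% FCS, 2 mM L-glutamine, 1% pen-strep, 37 °C, 5% CO2. Cells at 1 × 10^4 cells/ml were adhered overnight, then exposed 96 h to test compound (final 1–600 […] in medium). Controls were blank, untreated, DMSO-matched and cisplatin (1–100 μM/mL). MTT 5 mg/ml for 4 h; DMSO-solubilised formazan read at 540 nm, triplicate. IC50 from curve fitting; selectivity index = HDF IC50 / cancer-line IC50.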

[13] = system: Escherichia coli (ATCC 25922); assay: Agar diffusion test, E. coli; type: cell-based; conditions: ATCC25922, read-out: Zone of inhibition EC
[14] = system: Bacillus cereus (ATCC 11778); assay: Agar diffusion test, B. cereus; type: cell-based; conditions: ATCC11778, read-out: Zone of inhibition BC
[15] = system: Staphylococcus aureus (ATCC 10145); assay: Agar diffusion test, S. aureus; type: cell-based; conditions: ATCC10145, read-out: Zone of inhibition SA
B. subtilis (ATCC 6633) = assay: Micro-broth dilution assay; type: cell-based; conditions: Bacillus subtilis, ATCC6633, read-out: MIC BS
[16] = DPPH radical scavenging assay
[17] = system: Pseudomonas aeruginosa (ATCC 13048); assay: Micro-broth dilution assay; type: cell-based; conditions: ATCC13048, read-out: MIC PA

SMILES: N.N.[Cl][Pt][Cl] [Cisplatin, reference compound]
SI MCF-7 (selectivity index) [1]: 1.5 | IC50 ([1]; MTT, 96 h treatment): 26.9 ± 4.7 µM | IC50 ([2]; MTT, 96 h treatment): 40.9 ± 5.4 µM | SI U87 (selectivity index) [3]: 1.5 | IC50 ([3]; MTT, 96 h treatment): 28.3 ± 5.3 µM | SI A549 (selectivity index) [4]: 1.3 | IC50 ([4]; MTT, 96 h treatment): 30.4 ± 5.2 µM | morphological changes of treated cancer cells [5]: became rounded and separated from each other, shrank, and underwent nuclear condensation

IC50 ± SD, ABTS [7]: 35.1 ± 2.0 µg/mL (≈ 62.1 µM) | MIC [9]: > 500 µg/mL | MIC [10]: 500 µg/mL (≈ 885 µM) | MIC [11]: > 500 µg/mL | MIC (B. subtilis (ATCC 6633)): > 500 µg/mL | IC50 ± SD, DPPH [16]: 43.1 ± 1.8 µg/mL (≈ 76.3 µM) | MIC [17]: 500 µg/mL (≈ 885 µM)
SMILES: COC(=O)c1cn(C2CC2)c2cc(N3CCN(C(=O)c4c(C)nnn4-c4ccc(Cl)cc4)CC3)c(F)cc2c1=O [Compound 6c, methyl 7-(4-(1-(4-chlorophenyl)-4-methyl-1H-1,2,3-triazole-5-carbonyl)piperazin-1-yl)-1-cyclopropyl-6-fluoro-4-oxo-1,4-dihydroquinoline-3-carboxylate]
zone of inhibition at 100 µg/disc [6]: 12.3 ± 0.6 mm | zone of inhibition at 300 µg/disc [6]: 14.6 ± 0.6 mm | zone of inhibition at 500 µg/disc [6]: 16.3 ± 0.6 mm | % inhibition ±SD, ABTS ([7]; 5 μg/ml): 14.8 ± 0.6% | % inhibition ±SD, ABTS ([7]; 10 μg/ml): 33.3 ± 0.8% | % inhibition ±SD, ABTS ([7]; 25 μg/ml): 42.7 ± 0.4% | % inhibition ±SD, ABTS ([7]; 50 μg/ml): 59.8 ± 0.3% | % inhibition ±SD, ABTS ([7]; 100 μg/ml): 65.7 ± 0.1% | inhibition zones, range over susceptible strains [8]: 13 to 16 mm | IC50 ([1]; Homo sapiens, MCF7, 96 h): 61.6 ± 11.1 µM | SI MCF-7 (selectivity index) [1]: 4.8 | IC50 ([2]; Homo sapiens, Fibroblast, 96 h): 294 ± 11.4 µM | cytotoxic / anti-proliferative activity in words [12]: significant cytotoxic activity against only U-87 and MCF-7 cancer cell lines | zone of inhibition at 100 µg/disc [13]: 11.3 ± 0.7 mm | zone of inhibition at 300 µg/disc [13]: 13.6 ± 1.2 mm | zone of inhibition at 500 µg/disc [13]: 14.6 ± 0.3 mm | IC50 ([3]; Homo sapiens, U-87 MG, 96 h): 12.3 ± 5.5 µM | SI U87 (selectivity index) [3]: 23.9 | zone of inhibition at 100 µg/disc [14]: 12.7 ± 0.6 mm | zone of inhibition at 300 µg/disc [14]: 13.7 ± 1.1 mm | zone of inhibition at 500 µg/disc [14]: 15.3 ± 0.7 mm | zone of inhibition at 100 µg/disc [15]: 10.6 ± 1.2 mm | zone of inhibition at 300 µg/disc [15]: 12.3 ± 0.6 mm | zone of inhibition at 500 µg/disc [15]: 13.3 ± 0.3 mm | IC50 ([4]; Homo sapiens, A549, 96 h): 239 ± 7.9 µM | SI A549 (selectivity index) [4]: 1.2 | % inhibition ±SD, DPPH ([16]; 10 μg/ml): 24.6 ± 1.8% | % inhibition ±SD, DPPH ([16]; 25 μg/ml): 31.7 ± 0.3% | % inhibition ±SD, DPPH ([16]; 50 μg/ml): 52.2 ± 0.2% | % inhibition ±SD, DPPH ([16]; 100 μg/ml): 71.4 ± 0.7%

IC50 ± SD, ABTS [7]: 31.7 ± 1.9 µg/mL (≈ 53 µM) | MIC [9]: > 500 µg/mL | MIC [10]: > 500 µg/mL | MIC [11]: 500 µg/mL (≈ 835 µM) | MIC (B. subtilis (ATCC 6633)): > 500 µg/mL | IC50 ± SD, DPPH [16]: 58.8 ± 1.7 µg/mL (≈ 98.2 µM) | MIC [17]: 500 µg/mL (≈ 835 µM)
SMILES: COC(=O)c1cn(C2CC2)c2cc(N3CCN(C(=O)c4c(C)nnn4-c4ccc(C(F)(F)F)cc4)CC3)c(F)cc2c1=O [Compound 6d, methyl 7-(4-(1-(4-trifluoromethylphenyl)-4-methyl-1H-1,2,3-triazole-5-carbonyl)piperazin-1-yl)-1-cyclopropyl-6-fluoro-4-oxo-1,4-dihydroquinoline-3-carboxylate]
zone of inhibition at 100 µg/disc [6]: 11.7 ± 0.6 mm | zone of inhibition at 300 µg/disc [6]: 13 ± 0.3 mm | zone of inhibition at 500 µg/disc [6]: 13.3 ± 0.6 mm | % inhibition ±SD, ABTS ([7]; 5 μg/ml): 21.1 ± 1.0% | % inhibition ±SD, ABTS ([7]; 10 μg/ml): 33.7 ± 0.7% | % inhibition ±SD, ABTS ([7]; 25 μg/ml): 42.8 ± 0.3% | % inhibition ±SD, ABTS ([7]; 50 μg/ml): 61.6 ± 0.6% | % inhibition ±SD, ABTS ([7]; 100 μg/ml): 66.5 ± 0.6% | inhibition zones, range over susceptible strains [8]: 12–14 mm | IC50 ([1]; Homo sapiens, MCF7, 96 h): 124 ± 10.6 µM | SI MCF-7 (selectivity index) [1]: 3.4 | IC50 ([2]; Homo sapiens, Fibroblast, 96 h): 425 ± 18.5 µM | cytotoxic / anti-proliferative activity in words [12]: significant cytotoxic activity against only U-87 and MCF-7 cancer cell lines | zone of inhibition at 100 µg/disc [13]: 8.3 ± 1.5 mm | zone of inhibition at 300 µg/disc [13]: 10.3 ± 0.7 mm | zone of inhibition at 500 µg/disc [13]: 12.6 ± 0.7 mm | IC50 ([3]; Homo sapiens, U-87 MG, 96 h): 3.82 ± 2.9 µM | SI U87 (selectivity index) [3]: 111.4 | zone of inhibition at 100 µg/disc [14]: 9.6 ± 1.2 mm | zone of inhibition at 300 µg/disc [14]: 11 mm | zone of inhibition at 500 µg/disc [14]: 13.3 ± 0.6 mm | zone of inhibition at 100 µg/disc [15]: 10.3 ± 0.6 mm | zone of inhibition at 300 µg/disc [15]: 12.3 ± 0.6 mm | zone of inhibition at 500 µg/disc [15]: 14.6 ± 1.2 mm | IC50 ([4]; Homo sapiens, A549, 96 h): 308 ± 12.1 µM | SI A549 (selectivity index) [4]: 1.4 | % inhibition ±SD, DPPH ([16]; 5 μg/ml): 13.8 ± 0.2% | % inhibition ±SD, DPPH ([16]; 10 μg/ml): 26.0 ± 0.9% | % inhibition ±SD, DPPH ([16]; 25 μg/ml): 42.1 ± 0.6% | % inhibition ±SD, DPPH ([16]; 50 μg/ml): 46.2 ± 0.3% | % inhibition ±SD, DPPH ([16]; 100 μg/ml): 68.7 ± 0.1%
